Assay [1] has as its system HT-29. Kind of assay: Inhibition of mitochondrial membrane potential in human HT-29 cells after 3 hrs by JC-1 staining based fluorescence assay. In kind it is functional, cell-based. As to conditions: HT-29, 3 h.
The test system of assay [2] is MDA-MB-231. Put plainly: Cytotoxicity against human MDA-MB-231 cells assessed as reduction in cell viability after 72 hrs by CellTiter 96 aqueous one solution assay. It counts as functional, cell-based. The conditions noted are these: MDA-MB-231, 72 h. In short, it runs like this: (§1)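 Cells grown in RPMI 1640 with 10% FBS, penicillin and streptomycin; log-phase cells trypsinized, seeded, left overnight at 37 °C in 5% CO₂, then exposed 72 h to samples diluted from DMSO, with DMSO vehicle and paclitaxel control. Viability read by absorbance. IC50 taken relative to vehicle by nonlinear regression; triplicate, three independent experiments.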

In assay [3] the test system is OVCAR-3. Kind of assay: Cytotoxicity against human OVCAR3 cells assessed as reduction in cell viability after 72 hrs by CellTiter 96 aqueous one solution assay. It counts as functional, cell-based. As to conditions: OVCAR-3, 72 h. In short, it runs like this: as §1
Assay [4] addresses Transcription factor p65 (Homo sapiens, UniProt Q04206). Kind of assay: Inhibition of biotinylated consensus sequence binding to NF-kB p65 in human HeLa nuclear extracts after 3 hrs by ELISA. (An ELISA detects its analyte on a solid surface through an enzyme-linked reagent.)
In assay [5] the test system is HT-29. Kind of assay: Cytotoxicity against human HT-29 cells assessed as reduction in cell viability after 72 hrs by CellTiter 96 aqueous one solution assay. As to conditions: HT-29, 72 h. In kind it is functional, cell-based. In outline:
as §1

Assay [6] concerns MDA-MB-435. Kind of assay: Cytotoxicity against human MDA-MB-435 cells assessed as reduction in cell viability after 72 hrs by CellTiter 96 aqueous one solution assay. It counts as functional, cell-based. The conditions noted are these: MDA-MB-435, 72 h. In short, it runs like this: as §1
Assay [7] relates to DU-145. Kind of assay: Cytotoxicity against human DU145 cells assessed as reduction in cell viability after 72 hrs by CellTiter 96 aqueous one solution assay. In kind it is functional, cell-based. As to conditions: DU-145, 72 h.
The test system of assay [8] is HeLa. Kind of assay: Cytotoxicity against human HeLa cells assessed as reduction in cell viability after 72 hrs by CellTiter 96 aqueous one solution assay. It counts as functional, cell-based.

Values after ≈ are worked out from the molar mass of the structure shown.

Chain of Transcription factor p65 (Q04206 whole entry): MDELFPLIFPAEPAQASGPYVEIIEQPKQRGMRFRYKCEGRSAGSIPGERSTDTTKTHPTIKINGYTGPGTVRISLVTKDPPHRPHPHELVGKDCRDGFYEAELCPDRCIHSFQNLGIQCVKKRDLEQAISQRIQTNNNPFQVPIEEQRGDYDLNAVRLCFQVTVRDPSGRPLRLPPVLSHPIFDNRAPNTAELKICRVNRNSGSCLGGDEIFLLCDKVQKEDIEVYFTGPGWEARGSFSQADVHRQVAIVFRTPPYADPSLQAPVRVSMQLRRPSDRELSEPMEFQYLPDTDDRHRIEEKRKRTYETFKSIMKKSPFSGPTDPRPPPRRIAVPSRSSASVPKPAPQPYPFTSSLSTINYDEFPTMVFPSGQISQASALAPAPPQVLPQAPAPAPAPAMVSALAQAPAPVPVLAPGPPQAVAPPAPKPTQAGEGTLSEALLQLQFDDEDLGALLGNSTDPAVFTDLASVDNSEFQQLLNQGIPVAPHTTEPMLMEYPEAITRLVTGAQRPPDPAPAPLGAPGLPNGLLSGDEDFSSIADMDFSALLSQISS

A word on the IC50: it is the point on the concentration scale where inhibition reaches its midpoint. Regarding `C=C(C)[C@@H]1CC[C@]2(C(=O)O)CC[C@]3(C)[C@H](CC[C@@H]4[C@@]5(C)C[C@@H](O)[C@H](O)C(C)(C)[C@@H]5CC[C@]43C)[C@@H]12` [ALPHITOLIC ACID], the IC50 was above 10 µM in assay [1]; above 10 µM in assay [2]; above 10 µM in assay [3]; 8.7 µM in assay [4]; above 10 µM in assay [5]; above 10 µM in assay [6].
In the case of `C=C(C)[C@@H]1CC[C@]2(C(=O)O)CC[C@]3(C)[C@H](CC[C@@H]4[C@@]5(C)CC[C@H](OC(=O)/C=C/c6ccc(O)c(OC)c6)C(C)(C)[C@@H]5CC[C@]43C)[C@@H]12`, the IC50 in assay [1] was 0.51 µM; in assay [2], above 10 µM; in assay [4], 5.4 µM; in assay [5] it was above 10 µM.
For `CC1=CC(=O)CC(C)(C)[C@H]1/C=C/[C@@H](C)O`, the IC50 in assay [2], in assay [3], in assay [5] and in assay [6] was above 10 µM each time.
Take `CC(=O)O[C@H]1C(=O)[C@@]2(C)[C@H]([C@H](OC(=O)c3ccccc3)[C@]3(O)C[C@H](OC(=O)[C@H](O)[C@@H](NC(=O)c4ccccc4)c4ccccc4)C(C)=C1C3(C)C)[C@]1(OC(C)=O)CO[C@@H]1C[C@@H]2O` [PACLITAXEL]: the IC50 in assay [2] came to 0.017 µM; in assay [3], 0.013 µM; in assay [5], 0.009 µM; in assay [6], 0.013 µM.
Take `COc1c(C)c(O)c2c(c1C)O[C@H](c1ccc(O)cc1)CC2=O`: the IC50 in assay [2] is above 10 µM; in assay [3] it was above 10 µM; in assay [5], above 10 µM; in assay [6], 6 µM.
On to `CC1(C)CC[C@]2(C(=O)O)CC[C@]3(C)C(=CC[C@@H]4[C@@]5(C)CC[C@H](O)C(C)(C)[C@@H]5CC[C@]43C)[C@@H]2C1` [OLEANOLIC_ACID], for which the IC50 in assay [1] was above 10 µM; in assay [2], above 10 µM; in assay [3], above 10 µM; in assay [4], 2.4 µM; in assay [5], above 10 µM; in assay [6] it was above 10 µM.
As for `CC(=O)/C=C/[C@]12O[C@@]1(C)C[C@@H](O)CC2(C)C`, the IC50 in assay [2], in assay [3], in assay [5] and in assay [6] was above 10 µM throughout.
With `C=C(C)[C@@H]1CC[C@]2(C(=O)O)CC[C@]3(C)[C@H](CC[C@@H]4[C@@]5(C)C[C@@H](O)[C@H](OC(=O)/C=C/c6ccc(O)cc6)C(C)(C)[C@@H]5CC[C@]43C)[C@@H]12`, the IC50 in assay [1] is above 10 µM; in assay [2], above 10 µM; in assay [3] it was above 10 µM; in assay [4], 4.7 µM; in assay [5] it was above 10 µM; in assay [6] it was above 10 µM.
`COc1cc(C=O)cc(OC)c1O`: the IC50 in assay [2], in assay [3], in assay [5] and in assay [6] was above 10 µM in each case.
In the case of `C[C@H]1[C@H](C)CC[C@]2(CO)CC[C@]3(C)C(=CC[C@@H]4[C@@]5(C)CC[C@H](O)C(C)(C)[C@@H]5CC[C@]43C)[C@H]12` [UVAOL], the IC50 in assay [1], in assay [2], in assay [3], in assay [4], in assay [5] and in assay [6] was above 10 µM in each case.
In the case of `C[C@H]1[C@H](C)CC[C@]2(C(=O)O)CC[C@]3(C)C(=CC[C@@H]4[C@@]5(C)CC[C@H](O)C(C)(C)[C@@H]5CC[C@]43C)[C@H]12` [URSOLIC ACID], the IC50 in assay [1] was 3.5 µM; in assay [2] it was 5.9 µM; in assay [7], 11.1 to 13.1 µg/mL (≈ 24.3 to 28.7 µM); in assay [8], 11.1 to 13.1 µg/mL (≈ 24.3 to 28.7 µM); in assay [4], 0.031 µM; in assay [5] it was 11.1 µg/mL. The IC50 in assay [6] was determined as 13.1 µg/mL.
For `C[C@H]1[C@H](C)CC[C@]2(C(=O)O)CC[C@]3(C)C(=CC[C@@H]4[C@@]5(C)CC[C@H](OC(=O)c6ccc(Cl)cc6)C(C)(C)[C@@H]5CC[C@]43C)[C@H]12`, the IC50 in assay [1], in assay [2], in assay [4] and in assay [5] was above 10 µM in each case.
For `COc1c(C)c(O)c2c(=O)cc(-c3ccc(O)cc3)oc2c1C` [SIDEROXYLIN], the IC50 in assay [1], in assay [2], in assay [3], in assay [4], in assay [5] and in assay [6] was above 10 µM throughout.
As for `COc1cc2c(=O)oc3c(OC)c(O)cc4c(=O)oc(c1OC)c2c34`, the IC50 in assay [1] was above 10 µM; in assay [3], above 10 µM; in assay [4], 1.6 µM; in assay [5], above 10 µM; in assay [6], above 10 µM.
On to `CC1=CC(=O)CC(C)(C)[C@@]1(O)/C=C/[C@@H](C)O` [BLUMENOL A], for which the IC50 in assay [1], in assay [2], in assay [3], in assay [4], in assay [5] and in assay [6] was above 10 µM each time.
Turning to `COc1c(O)cc2c(=O)oc3c4c(cc5c(=O)oc1c2c35)OCO4`, the IC50 in assay [1], in assay [2], in assay [3], in assay [5] and in assay [6] was above 10 µM throughout.
In the case of `CC1(C)C[C@H](O)C[C@@]2(C)OC(=O)C=C12` [LOLIOLIDE], the IC50 in assay [1], in assay [2], in assay [3], in assay [4], in assay [5] and in assay [6] was above 10 µM in each case.
With `COc1c(OC)c2oc(=O)c3cc4c(c5oc(=O)c(c1OC)c2c53)OCO4`, the IC50 in assay [1], in assay [3], in assay [4], in assay [5] and in assay [6] was above 10 µM throughout.
As to `C=C(C)[C@H](O)CC[C@](C)(O)[C@H]1CC[C@]2(C)[C@@H]1CC[C@@H]1[C@@]3(C)CC[C@H](O)C(C)(C)[C@@H]3CC[C@]12C`, the IC50 in assay [2], in assay [3], in assay [5] and in assay [6] was above 10 µM each time.
Regarding `C=C(C)[C@@H]1CC[C@]2(C(=O)O)CC[C@]3(CO)[C@H](CC[C@@H]4[C@@]5(C)CC[C@H](O)C(C)(C)[C@@H]5CC[C@]43C)[C@@H]12`, the IC50 in assay [1], in assay [2], in assay [3], in assay [4], in assay [5] and in assay [6] was above 10 µM each time.
With `CC(=O)/C=C/[C@@]1(O)C(C)=CC(=O)CC1(C)C`, the IC50 in assay [1], in assay [3], in assay [5] and in assay [6] was above 10 µM each time.
Consider `CC1(C)CC[C@]2(CO)CC[C@]3(C)C(=CC[C@@H]4[C@@]5(C)CC[C@H](O)C(C)(C)[C@@H]5CC[C@]43C)[C@@H]2C1` [ERYTHRODIOL], for which the IC50 in assay [1], in assay [2], in assay [3], in assay [4], in assay [5] and in assay [6] was above 10 µM throughout.
`C=C(C)[C@@H]1CC[C@]2(C(=O)O)CC[C@]3(C(=O)O)[C@H](CC[C@@H]4[C@@]5(C)CC[C@H](O)C(C)(C)[C@@H]5CC[C@]43C)[C@@H]12`: the IC50 in assay [1], in assay [2], in assay [3], in assay [4], in assay [5] and in assay [6] was above 10 µM each time.
Consider `C=C(C)[C@@H]1CC[C@]2(C(=O)O)CC[C@]3(C)[C@H](CC[C@@H]4[C@@]5(C)CC[C@H](O)C(C)(C)[C@@H]5CC[C@]43C)[C@@H]12` [BETULINIC ACID], for which the IC50 in assay [1] is 3.5 µM; in assay [2], above 10 µM; in assay [5] it was above 10 µM.
As to `C=C(C)[C@@H]1CC[C@]2(C(=O)OC)CC[C@]3(C(=O)O)[C@H](CC[C@@H]4[C@@]5(C)CC[C@H](O)C(C)(C)[C@@H]5CC[C@]43C)[C@@H]12`, the IC50 is above 10 µM in assay [1], above 10 µM in assay [2], 1.5 µM in assay [4] and above 10 µM in assay [5].
As to `C=C(C)[C@@H]1CC[C@]2(CO)CC[C@]3(C)[C@H](CC[C@@H]4[C@@]5(C)CC[C@H](O)C(C)(C)[C@@H]5CC[C@]43C)[C@@H]12` [BETULIN], the IC50 in assay [1] is above 10 µM; in assay [2] it was above 10 µM; in assay [3], above 10 µM; in assay [4], 8.8 µM; in assay [5] it was above 10 µM; in assay [6] it was above 10 µM.
In the case of `CC(=O)CC[C@@H](C1=C[C@@](C)(O)CCC1=O)C(C)C`, the IC50 in assay [2], in assay [3], in assay [5] and in assay [6] was above 10 µM in each case.
